Experiments:
[1] = system: NCI-H460; test: Anticancer activity against human NCI-H460 cells assessed as cell growth at 100 uM after 48 hrs by sulforhodamine B assay relative to control; type: functional; details: NCI-H460, 48 h, read-out: Activity
Summary of the method: (§1)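 Three-cell-line prescreen (NCI-H460 lung, MCF7 breast, SF 268 CNS), each preincubated on microtiter plates. The agent is added at a single concentration and cultures are incubated 48 h. Growth is read by sulphorhodamine B protein staining and reported as percent growth of treated versus untreated control cells; negative values indicate cell kill.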

[2] = system: MCF7; test: Anticancer activity against human MCF7 cells assessed as cell growth at 100 uM after 48 hrs by sulforhodamine B assay relative to control; type: functional; details: MCF7, 48 h, read-out: Activity; summary of the method: as §1
[3] = system: SF-268; test: Anticancer activity against human SF268 cells assessed as cell growth at 100 uM after 48 hrs by sulforhodamine B assay relative to control; type: functional; details: SF-268, 48 h, read-out: Activity; summary of the method: as §1
[4] = system: K562; test: Anticancer activity against human K562 cells after 48 hrs by sulforhodamine B assay; type: functional; details: K562, 48 h
Summary of the method: (§2)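 Full 60-cell-line panel, compounds tested over a five-log dose range. Cells are preincubated on microtiter plates, the agent is added, and cultures run 48 h. The end point is sulphorhodamine B protein staining. GI50 is taken as the concentration giving 50% growth inhibition relative to untreated control cells.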

[5] = system: MOLT-4; test: Anticancer activity against human MOLT4 cells after 48 hrs by sulforhodamine B assay; type: functional; details: MOLT-4, 48 h; summary of the method: as §2
[6] = system: A549; test: Anticancer activity against human A549 cells after 48 hrs by sulforhodamine B assay; type: functional; details: A549, 48 h; summary of the method: as §2
[7] = system: EKVX; test: Anticancer activity against human EKVX cells after 48 hrs by sulforhodamine B assay; type: functional; summary of the method: as §2
[8] = system: HOP-62; test: Anticancer activity against human HOP62 cells after 48 hrs by sulforhodamine B assay; type: functional; details: HOP-62, 48 h; summary of the method: as §2
[9] = system: HOP-92; test: Anticancer activity against human HOP92 cells after 48 hrs by sulforhodamine B assay; type: functional; details: HOP-92, 48 h; summary of the method: as §2
[10] = system: NCI-H226; test: Anticancer activity against human NCI-H226 cells after 48 hrs by sulforhodamine B assay; type: functional; details: NCI-H226, 48 h; summary of the method: as §2
[11] = system: NCI-H23; test: Anticancer activity against human NCI-H23 cells after 48 hrs by sulforhodamine B assay; type: functional; details: NCI-H23, 48 h; summary of the method: as §2
[12] = system: NCI-H322M; test: Anticancer activity against human NCI-H322M cells after 48 hrs by sulforhodamine B assay; type: functional; summary of the method: as §2
[13] = system: NCI-H460; test: Anticancer activity against human NCI-H460 cells after 48 hrs by sulforhodamine B assay; type: functional; details: NCI-H460, 48 h; summary of the method: as §2
[14] = system: NCI-H522; test: Anticancer activity against human NCI-H522 cells after 48 hrs by sulforhodamine B assay; type: functional; details: NCI-H522, 48 h; summary of the method: as §2
[15] = system: COLO 205; test: Anticancer activity against human COLO205 cells after 48 hrs by sulforhodamine B assay; type: functional; details: COLO 205, 48 h; summary of the method: as §2
[16] = system: HCC 2998; test: Anticancer activity against human HCC2998 cells after 48 hrs by sulforhodamine B assay; type: functional; details: HCC 2998, 48 h; summary of the method: as §2
[17] = system: HCT-116; test: Anticancer activity against human HCT116 cells after 48 hrs by sulforhodamine B assay; type: functional; details: HCT-116, 48 h; summary of the method: as §2
[18] = system: HCT-15; test: Anticancer activity against human HCT15 cells after 48 hrs by sulforhodamine B assay; type: functional; details: HCT-15, 48 h; summary of the method: as §2
[19] = system: HT-29; test: Anticancer activity against human HT-29 cells after 48 hrs by sulforhodamine B assay; type: functional; details: HT-29, 48 h; summary of the method: as §2
[20] = system: KM12; test: Anticancer activity against human KM12 cells after 48 hrs by sulforhodamine B assay; type: functional; details: KM12, 48 h; summary of the method: as §2
[21] = system: SW-620; test: Anticancer activity against human SW620 cells after 48 hrs by sulforhodamine B assay; type: functional; details: SW-620, 48 h
Summary of the method: (§3)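 Cells from the 60-line full panel are preincubated on microtiter plates, then treated across a five-log dose range for 48 h. Growth is read with the protein-binding dye sulforhodamine B. GI50 is the concentration giving 50% growth inhibition relative to untreated control cells.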

[22] = system: SF-268; test: Anticancer activity against human SF268 cells after 48 hrs by sulforhodamine B assay; type: functional; details: SF-268, 48 h; summary of the method: as §2
[23] = system: SF-295; test: Anticancer activity against human SF295 cells after 48 hrs by sulforhodamine B assay; type: functional; details: SF-295, 48 h; summary of the method: as §2
[24] = system: SNB-19; test: Anticancer activity against human SNB19 cells after 48 hrs by sulforhodamine B assay; type: functional; details: SNB-19, 48 h; summary of the method: as §2
[25] = system: SNB-75; test: Anticancer activity against human SNB75 cells after 48 hrs by sulforhodamine B assay; type: functional; details: SNB-75, 48 h; summary of the method: as §3
[26] = system: U-251; test: Anticancer activity against human U251 cells after 48 hrs by sulforhodamine B assay; type: functional; details: U-251, 48 h; summary of the method: as §3
[27] = system: LOX IMVI; test: Anticancer activity against human LOXIMVI cells after 48 hrs by sulforhodamine B assay; type: functional; summary of the method: as §2
[28] = system: Malme-3M; test: Anticancer activity against human MALME-3M cells after 48 hrs by sulforhodamine B assay; type: functional; summary of the method: as §2
[29] = system: M14; test: Anticancer activity against human M14 cells after 48 hrs by sulforhodamine B assay; type: functional; details: M14, 48 h; summary of the method: as §2
[30] = system: SK-MEL-28; test: Anticancer activity against human SK-MEL-28 cells after 48 hrs by sulforhodamine B assay; type: functional; details: SK-MEL-28, 48 h; summary of the method: as §2
[31] = system: UACC-62; test: Anticancer activity against human UACC62 cells after 48 hrs by sulforhodamine B assay; type: functional; details: UACC-62, 48 h; summary of the method: as §3
[32] = system: UACC-257; test: Anticancer activity against human UACC257 cells after 48 hrs by sulforhodamine B assay; type: functional; details: UACC-257, 48 h; summary of the method: as §3
[33] = system: IGROV-1; test: Anticancer activity against human IGROV1 cells after 48 hrs by sulforhodamine B assay; type: functional; details: IGROV-1, 48 h; summary of the method: as §2
[34] = system: OVCAR-3; test: Anticancer activity against human OVCAR-3 cells after 48 hrs by sulforhodamine B assay; type: functional; details: OVCAR-3, 48 h; summary of the method: as §2
[35] = system: OVCAR-4; test: Anticancer activity against human OVCAR4 cells after 48 hrs by sulforhodamine B assay; type: functional; details: OVCAR-4, 48 h; summary of the method: as §2
[36] = system: OVCAR-5; test: Anticancer activity against human OVCAR5 cells after 48 hrs by sulforhodamine B assay; type: functional; details: OVCAR-5, 48 h; summary of the method: as §2
[37] = system: OVCAR-8; test: Anticancer activity against human OVCAR8 cells after 48 hrs by sulforhodamine B assay; type: functional; details: OVCAR-8, 48 h; summary of the method: as §2
[38] = system: SK-OV-3; test: Anticancer activity against human SKOV3 cells after 48 hrs by sulforhodamine B assay; type: functional; details: SK-OV-3, 48 h; summary of the method: as §2
[39] = system: 786-0; test: Anticancer activity against human 786-0 cells after 48 hrs by sulforhodamine B assay; type: functional; details: 786-0, 48 h; summary of the method: as §2
[40] = system: A498; test: Anticancer activity against human A498 cells after 48 hrs by sulforhodamine B assay; type: functional; details: A498, 48 h; summary of the method: as §2
[41] = system: ACHN; test: Anticancer activity against human ACHN cells after 48 hrs by sulforhodamine B assay; type: functional; summary of the method: as §2
[42] = system: CAKI-1; test: Anticancer activity against human Caki1 cells after 48 hrs by sulforhodamine B assay; type: functional; details: CAKI-1, 48 h; summary of the method: as §2
[43] = system: RXF 393; test: Anticancer activity against human RXF393 cells after 48 hrs by sulforhodamine B assay; type: functional; details: RXF 393, 48 h; summary of the method: as §2
[44] = system: SN12C; test: Anticancer activity against human SN12C cells after 48 hrs by sulforhodamine B assay; type: functional; summary of the method: as §2
[45] = system: TK-10; test: Anticancer activity against human TK10 cells after 48 hrs by sulforhodamine B assay; type: functional; details: TK-10, 48 h; summary of the method: as §3
[46] = system: UO-31; test: Anticancer activity against human UO31 cells after 48 hrs by sulforhodamine B assay; type: functional; details: UO-31, 48 h; summary of the method: as §3
[47] = system: PC-3; test: Anticancer activity against human PC3 cells after 48 hrs by sulforhodamine B assay; type: functional; details: PC-3, 48 h; summary of the method: as §2
[48] = system: DU-145; test: Anticancer activity against human DU145 cells after 48 hrs by sulforhodamine B assay; type: functional; details: DU-145, 48 h; summary of the method: as §2
[49] = system: MCF7; test: Anticancer activity against human MCF7 cells after 48 hrs by sulforhodamine B assay; type: functional; details: MCF7, 48 h; summary of the method: as §2
[50] = system: NCI/ADR-RES; test: Anticancer activity against human NCI/ADR-RES cells after 48 hrs by sulforhodamine B assay; type: functional; summary of the method: as §2
[51] = system: MDA-MB-231; test: Anticancer activity against human MDA-MB-231 cells after 48 hrs by sulforhodamine B assay; type: functional; details: MDA-MB-231, 48 h; summary of the method: as §2
[52] = system: MDA-MB-435; test: Anticancer activity against human MDA-MB-435 cells after 48 hrs by sulforhodamine B assay; type: functional; details: MDA-MB-435, 48 h; summary of the method: as §2
[53] = system: BT-549; test: Anticancer activity against human BT549 cells after 48 hrs by sulforhodamine B assay; type: functional; details: BT-549, 48 h; summary of the method: as §2
[54] = system: T47D; test: Anticancer activity against human T47D cells after 48 hrs by sulforhodamine B assay; type: functional; summary of the method: as §3
[55] = Acute toxicity in orally dosed Swiss albino mouse after 24 hrs; type: organism-based; details: in vivo, po
Summary of the method: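 Male Swiss albino mice (Mus musculus); median lethal dose (LD50) determined after oral dosing, read at 24 h.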

Fc1cc(-c2nnc3n2N=C(c2ccc(Cl)cc2)CS3)c(Cl)cc1Cl
growth at 100 µM [1]: 3%
growth at 100 µM [2]: 3%
growth at 100 µM [3]: 3%
GI50 [4]: 1.69 µM
GI50 [5]: 1.06 µM
GI50 [6]: 18.3 µM
GI50 [7]: 27.4 µM
GI50 [8]: 20.1 µM
GI50 [9]: 16.4 µM
GI50 [10]: 18.1 µM
GI50 [11]: 13.8 µM
GI50 [12]: 16.2 µM
GI50 [13]: 19.1 µM
GI50 [14]: 1.8 µM
GI50 [15]: 7.09 µM
GI50 [16]: 13.6 µM
GI50 [17]: 2.36 µM
GI50 [18]: 1.86 µM
GI50 [19]: 4.6 µM
GI50 [20]: 8.08 µM
GI50 [21]: 1.91 µM
GI50 [22]: 13.2 µM
GI50 [23]: 15.7 µM
GI50 [24]: 19.5 µM
GI50 [25]: 3.37 µM
GI50 [26]: 10.6 µM
GI50 [27]: 1.69 µM
GI50 [28]: 2.37 µM
GI50 [29]: 4.87 µM
GI50 [30]: 6.41 µM
GI50 [31]: 3.63 µM
GI50 [32]: 15.7 µM
GI50 [33]: 3.39 µM
GI50 [34]: 15.1 µM
GI50 [35]: 5.35 µM
GI50 [36]: 10.6 µM
GI50 [37]: 14.8 µM
GI50 [38]: 25.4 µM
GI50 [39]: 2.08 µM
GI50 [40]: 21 µM
GI50 [41]: 4.82 µM
GI50 [42]: 4.21 µM
GI50 [43]: 11.4 µM
GI50 [44]: 3.6 µM
GI50 [45]: 3.11 µM
GI50 [46]: 1.89 µM
GI50 [47]: 18.7 µM
GI50 [48]: 3.41 µM
GI50 [49]: 6.24 µM
GI50 [50]: 3.12 µM
GI50 [51]: 10.8 µM
GI50 [52]: 4.55 µM
GI50 [53]: 3.27 µM
GI50 [54]: 3.9 µM
LD50 at 24 h [55]: 227 mg/kg

— ChEMBL document CHEMBL1154616, “Synthesis and antitumor activity studies of some new fused 1,2,4-triazole derivatives carrying 2,4-dichloro-5-fluorophenyl moiety” (Eur J Med Chem, 2009)
